Results: the array DNA melting data of Ke et al. (doi:10.1101/2024.01.08.574731)

How the values were obtained:
[1] = melting temperature; fluorescence melt of hairpins on a sequencing array, two-state fit, raised by 9.35 °C to match UV melts; settings: sodium 0.088 M
Summary of the method: (§1)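 Bootstrapped two-state fits yielded melting temperature and folding enthalpy for library hairpins. Cy3 fluorescence, with annealed Cy3 and quencher oligos, was imaged on a sequenced MiSeq flow cell in 50 mM Na-HEPES pH 8.0, 25 mM NaCl in 2.5 °C steps up to 60 °C, and normalised to pre-quench Cy3 and to control constructs. Four replicates were combined by inverse variance, and fitted temperatures were raised by 9.35 °C to match UV melts.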

[2] = folding enthalpy; higher = less favourable; fluorescence melt of hairpins on a sequencing array, two-state fit; settings: sodium 0.088 M
Summary of the method: as §1

## GAGGACCCGAAAGGGCTC (((..(((....))))))
[1]
  Tm: 33.9 °C
[2]
  folding enthalpy: -12 kcal/mol

## GAGGACCGAAAGGTTCTC (((.(((....))).)))
[1]
  Tm: 59.4 °C
[2]
  folding enthalpy: -35.2 kcal/mol

## GAGGACGAAAGTCACCTC ((((((....)))..)))
[1]
  Tm: 36.2 °C
[2]
  folding enthalpy: -12.9 kcal/mol

## GAGGACGAAAGTCGGCTC ((((((....)))..)))
[1]
  Tm: 45.6 °C
[2]
  folding enthalpy: -16.7 kcal/mol

## GAGGAGCCGAAAGGCCTC (((..(((....))))))
[1]
  Tm: 41.9 °C
[2]
  folding enthalpy: -11.5 kcal/mol

## GAGGAGCGAAAGCTTCTC (((.(((....))).)))
[1]
  Tm: 57.2 °C
[2]
  folding enthalpy: -33.2 kcal/mol

## GAGGAGGGAAACCTCCTC (((((((....)))))))
[1]
  Tm: 65.3 °C
[2]
  folding enthalpy: -33.4 kcal/mol

## GAGGATACGAAAGTACTC (((..(((....))))))
[1]
  Tm: 26.8 °C
[2]
  folding enthalpy: -9.94 kcal/mol

## GAGGATGCGAAAGCACTC (((..(((....))))))
[1]
  Tm: 34.9 °C
[2]
  folding enthalpy: -14.2 kcal/mol

## GAGGATGGAAACATCCTC (((((((....)))))))
[1]
  Tm: 61.3 °C
[2]
  folding enthalpy: -49.6 kcal/mol

## GAGGATGGAAACATCTTC ((.((((....)))).))
[1]
  Tm: 38.1 °C
[2]
  folding enthalpy: -27.1 kcal/mol

## GAGGATGGAAACATTCTC (((.(((....))).)))
[1]
  Tm: 42.6 °C
[2]
  folding enthalpy: -25.5 kcal/mol

## GAGGCAGAAATGCCTC ((((((....))))))
[1]
  Tm: 60.7 °C
[2]
  folding enthalpy: -37.8 kcal/mol

## GAGGCCCCGAAAGGGCTC (((..(((....))))))
[1]
  Tm: 50.7 °C
[2]
  folding enthalpy: -14.1 kcal/mol

## GAGGCCCGAAAGGGTCTC (((.(((....))).)))
[1]
  Tm: 67.4 °C
[2]
  folding enthalpy: -31.6 kcal/mol

## GAGGCCGAAAGGCACTC ((((((....))).)))
[1]
  Tm: 54.1 °C
[2]
  folding enthalpy: -14.5 kcal/mol

## GAGGCCGAAAGGCGCCTC ((((((....)))..)))
[1]
  Tm: 42 °C
[2]
  folding enthalpy: -12.4 kcal/mol

## GAGGCCGAAAGGCGGCTC ((((((....)))..)))
[1]
  Tm: 55.9 °C
[2]
  folding enthalpy: -12.8 kcal/mol

## GAGGCCGGAAACGGCCCC (.(((((....))))).)
[1]
  Tm: 51.2 °C
[2]
  folding enthalpy: -6.76 kcal/mol

## GAGGCGCGAAAGCGCTC (((.(((....))))))
[1]
  Tm: 46.6 °C
[2]
  folding enthalpy: -7.37 kcal/mol

## GAGGCGGGAAACCGCTTC ((.((((....)))).))
[1]
  Tm: 51 °C
[2]
  folding enthalpy: -15.9 kcal/mol

## GAGGCTACGAAAGTACTC (((..(((....))))))
[1]
  Tm: 23.8 °C
[2]
  folding enthalpy: -10.2 kcal/mol

## GAGGCTGGAAACGGCTTC ((.((.(....).)).))
[1]
  Tm: 36.6 °C
[2]
  folding enthalpy: -20.8 kcal/mol

## GAGGGCGAAAGCCGCCTC ((((((....)))..)))
[1]
  Tm: 36.3 °C
[2]
  folding enthalpy: -9.67 kcal/mol

## GAGGGCGAAAGCCTACTC ((((((....)))..)))
[1]
  Tm: 41.1 °C
[2]
  folding enthalpy: -11 kcal/mol

## GAGGGCGGAAACGCCTTC ((.((((....)))).))
[1]
  Tm: 50.5 °C
[2]
  folding enthalpy: -13.8 kcal/mol

## GAGGGGCGAAAGCCGCTC (((.(((....))).)))
[1]
  Tm: 69.3 °C
[2]
  folding enthalpy: -30.6 kcal/mol

## GAGGGGGGAAACCCCTTC ((.((((....)))).))
[1]
  Tm: 53.5 °C
[2]
  folding enthalpy: -12.5 kcal/mol

## GAGGTCCGAAAGGAGCTC (((.(((....))).)))
[1]
  Tm: 69.3 °C
[2]
  folding enthalpy: -35.5 kcal/mol

## GAGGTCGCGAAAGCGCTC (((..(((....))))))
[1]
  Tm: 35.1 °C
[2]
  folding enthalpy: -9.53 kcal/mol

## GAGGTGCGAAAGCACTC (((.(((....))))))
[1]
  Tm: 48.3 °C
[2]
  folding enthalpy: -10 kcal/mol

## GAGGTGGGAAACCACCCC (.(((((....))))).)
[1]
  Tm: 44.6 °C
[2]
  folding enthalpy: -10.7 kcal/mol

## GAGGTGGGAAACTGCCTC ((((..(....)..))))
[1]
  Tm: 42.7 °C
[2]
  folding enthalpy: -31.5 kcal/mol

## GAGGTTACGAAAGTACTC (((..(((....))))))
[1]
  Tm: 27.9 °C
[2]
  folding enthalpy: -14.3 kcal/mol

## GAGGTTGGAAACAACTTC ((.((((....)))).))
[1]
  Tm: 43.4 °C
[2]
  folding enthalpy: -24 kcal/mol

## GAGTAAACGAAAGTTCTC (((..(((....))))))
[1]
  Tm: 30.1 °C
[2]
  folding enthalpy: -13.9 kcal/mol

## GAGTACGAAAGTAACTC ((((((....))).)))
[1]
  Tm: 45.4 °C
[2]
  folding enthalpy: -23.4 kcal/mol

## GAGTACGAAAGTAAGCTC ((((((....)))..)))
[1]
  Tm: 29.3 °C
[2]
  folding enthalpy: -14.9 kcal/mol

## GAGTACGAAAGTACCTC ((((((....))).)))
[1]
  Tm: 47 °C
[2]
  folding enthalpy: -14.5 kcal/mol

## GAGTACGAAAGTACTC ((((((....))))))
[1]
  Tm: 64.8 °C
[2]
  folding enthalpy: -35.7 kcal/mol

## GAGTACGAAAGTAGTCTC ((((((....)))..)))
[1]
  Tm: 49.2 °C
[2]
  folding enthalpy: -23.4 kcal/mol

## GAGTACGAAAGTATCTC ((((((....))).)))
[1]
  Tm: 41.9 °C
[2]
  folding enthalpy: -26.8 kcal/mol

## GAGTACGAAAGTATTCTC ((((((....)))..)))
[1]
  Tm: 42.6 °C
[2]
  folding enthalpy: -27.4 kcal/mol

## GAGTACGGAAACGTGTTC ((..(((....)))..))
[1]
  Tm: 22.2 °C
[2]
  folding enthalpy: -10.5 kcal/mol

## GAGTATACGAAAGTACTC (((..(((....))))))
[1]
  Tm: 34 °C
[2]
  folding enthalpy: -15.7 kcal/mol

## GAGTATCCGAAAGGACTC (((..(((....))))))
[1]
  Tm: 29.2 °C
[2]
  folding enthalpy: -14.2 kcal/mol

## GAGTATGGAAACATACCC (.(((((....))))).)
[1]
  Tm: 31.4 °C
[2]
  folding enthalpy: -19.4 kcal/mol

## GAGTATGGAAACGTACTC (((((.(....).)))))
[1]
  Tm: 43.5 °C
[2]
  folding enthalpy: -33.1 kcal/mol

## GAGTCAGAAATGACTC ((((((....))))))
[1]
  Tm: 54.6 °C
[2]
  folding enthalpy: -25 kcal/mol

## GAGTCAGGAAACCGACTC (((((.(....).)))))
[1]
  Tm: 46.6 °C
[2]
  folding enthalpy: -36.8 kcal/mol

## GAGTCCGAAAGGAACCTC ((((((....)))..)))
[1]
  Tm: 33 °C
[2]
  folding enthalpy: -16.5 kcal/mol

## GAGTCCGAAAGGAGCCTC ((((((....)))..)))
[1]
  Tm: 34 °C
[2]
  folding enthalpy: -14.3 kcal/mol

## GAGTCCGAAAGGAGTCTC ((((((....)))..)))
[1]
  Tm: 54.5 °C
[2]
  folding enthalpy: -25.1 kcal/mol

## GAGTCCGCGAAAGCGCTC (((..(((....))))))
[1]
  Tm: 24.8 °C
[2]
  folding enthalpy: -7.6 kcal/mol

## GAGTCCGGAAACAGACTC (((((.(....).)))))
[1]
  Tm: 41.6 °C
[2]
  folding enthalpy: -31.1 kcal/mol

## GAGTCGCGAAAGCGCTC (((.(((....))))))
[1]
  Tm: 54.6 °C
[2]
  folding enthalpy: -15.4 kcal/mol

## GAGTCGGGAAACCGACCC (.(((((....))))).)
[1]
  Tm: 42 °C
[2]
  folding enthalpy: -10.8 kcal/mol

## GAGTCTGCGAAAGCACTC (((..(((....))))))
[1]
  Tm: 30.4 °C
[2]
  folding enthalpy: -14.8 kcal/mol

## GAGTCTGGAAACAGGCTC (((.(((....))).)))
[1]
  Tm: 52.2 °C
[2]
  folding enthalpy: -44 kcal/mol

## GAGTGCCCGAAAGGGCTC (((..(((....))))))
[1]
  Tm: 35.5 °C
[2]
  folding enthalpy: -6.67 kcal/mol

## GAGTGCGAAAGCACGCTC ((((((....)))..)))
[1]
  Tm: 66.7 °C
[2]
  folding enthalpy: -10.9 kcal/mol

## GAGTGCGAAAGCAGCTC ((((((....))).)))
[1]
  Tm: 51.3 °C
[2]
  folding enthalpy: -19.9 kcal/mol

## GAGTGCGAAAGCATACTC ((((((....)))..)))
[1]
  Tm: 43.1 °C
[2]
  folding enthalpy: -17.5 kcal/mol

## GAGTGCGGAAACGTACTC ((((.((....)).))))
[1]
  Tm: 53.9 °C
[2]
  folding enthalpy: -43.3 kcal/mol

## GAGTGGCGAAAGCCCCTC (((.(((....))).)))
[1]
  Tm: 48.3 °C
[2]
  folding enthalpy: -19.9 kcal/mol

## GAGTGGGAAACCACTC ((((((....))))))
[1]
  Tm: 60.7 °C
[2]
  folding enthalpy: -33.6 kcal/mol

## GAGTGGGCGAAAGCCCTC (((..(((....))))))
[1]
  Tm: 34 °C
[2]
  folding enthalpy: -8.27 kcal/mol

## GAGTGGGGAAACCCACCC (.(((((....))))).)
[1]
  Tm: 42.7 °C
[2]
  folding enthalpy: -12.2 kcal/mol
